Screening data from PubChem BioAssay.
OXTR agonist = human OXTR agonists, primary screen, fluorescence, CHO-OTR cells, Fluo-8 calcium. actives 0.32% (n = 320,000). activation, % at 3 µM. Fluo-8 calcium fluorescence; normalized: DMSO 0%, oxytocin 100%;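 active = activation above the mean of all tested compounds plus 3 SD, cutoff set per screening run, cut at about 20% in these data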;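 also: peak over basal fluorescence ratio from a 100 s FLIPR kinetic read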
Target sequence (P30559 whole entry, looked up): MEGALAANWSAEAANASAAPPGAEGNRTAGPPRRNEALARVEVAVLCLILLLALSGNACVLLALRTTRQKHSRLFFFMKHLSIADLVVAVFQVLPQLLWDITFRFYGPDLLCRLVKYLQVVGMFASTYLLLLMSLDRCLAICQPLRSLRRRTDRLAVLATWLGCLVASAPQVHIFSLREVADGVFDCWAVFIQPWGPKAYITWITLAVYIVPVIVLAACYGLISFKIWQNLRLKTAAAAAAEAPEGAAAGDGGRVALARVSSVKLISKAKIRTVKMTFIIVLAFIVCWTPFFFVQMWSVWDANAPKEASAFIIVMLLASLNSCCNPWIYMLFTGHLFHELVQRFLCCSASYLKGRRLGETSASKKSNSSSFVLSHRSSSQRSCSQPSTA
OX1R antag-1 = antagonists of human orexin 1 receptor (OX1R); inhibition, % at 6.6 µM; Orexin/Hypocretin receptor type 1 (Homo sapiens), O43613; OX1R-expressing cells, FRET antagonist read-out; actives 1.8% (n = 330,000); in the data active = inhibition mostly above about 38%, no sharp cut-off; inactive = mostly below about 40%;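 also: 0% = agonist challenge alone and 100% = reference antagonist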
OXTR potentiator = human OXTR potentiators, primary screen, fluorescence, CHO-OTR cells, Fluo-8 calcium; Oxytocin receptor (Homo sapiens), P30559; Fluo-8 calcium fluorescence, potentiator mode; 0% = oxytocin EC15, 100% = EC100; activation, % at 3 µM; actives 0.061% (n = 320,000); AID 2445, 2010;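 active = activation above that plate's cutoff, the mean activation of tested compounds plus 3 SD, cut at about 6.6% in these data, passing the limit was not always enough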;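 also: 100% uses oxytocin at 75 nM as the full agonist control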
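Replication – single well per compound, singlicate · Assay system – CHO cell line stably expressing human OTR · Timing – 6 min pre-incubation, 100 s read · Measure – normalized max/min fluorescence ratio, % activation · Doses – 3.0 µM, one dose · Detection – Fluo-8 calcium dye fluorescence · Probe or stimulus – oxytocin near EC15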
OX1R antag-2 = OX1R (HCRTR1) antagonists, primary screen, fluorescence, CHO/OX1R cells, Fluo-8 calcium, orexin A; Orexin/Hypocretin receptor type 1 (Homo sapiens), O43613; Fluo-8 calcium fluorescence; inhibition, % at 5 µM; actives 0.43% (n = 330,000); AID 434989, 2010;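 active = inhibition above its plate's threshold, mean inhibition of all tested compounds on the plate plus 3 SD, cut at about 37% in these data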;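 also: 0% = orexin A challenge wells and 100% = SB-334867-A antagonist wells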
V1aR counter = agonists of human V1a receptor, primary screen, counter-screen for OXTR agonist project, fluorescence, CHO-V1R cells; AID 2797, 2010; Vasopressin V1a receptor (Homo sapiens), P37288; activation, % at 3 µM; actives 0.25% (n = 320,000); Fluo-8 calcium fluorescence, agonist mode; 0% DMSO, 100% 3 nM vasopressin;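 active = activation above the mean activation of all tested compounds plus 3 SD, per screening run, cut at about 20% in these data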;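 also: signal is peak over basal fluorescence ratio across a 100 second FLIPR read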
CHO parental Ca = ATP-evoked calcium signal inhibitors, parental CHO, primary screen, counter-screen for OX1R antagonist project, cell-based, fluorescence, Fluo-8 calcium dye. parental CHO-K1, ATP-induced calcium, Fluo-8 fluorescence. inhibition, % at 5.6 µM. actives 0.63% (n = 330,000);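 active = inhibition above that plate's mean sample inhibition plus 3 SD, cut at about 26% in these data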;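 also: 0% = ATP-challenged DMSO wells and 100% = DMSO wells without ATP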
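Measured by: calcium-sensitive Fluo-8 fluorescence / Test system: CHO parental line / Controls: ATP-challenged DMSO wells low, unchallenged DMSO wells high / Measure: % inhibition / Compound: single nominal dose of 5.6 µM per compound / Replicates: single well per compound, no replicates / Reagent: ATP as calcium-mobilizing challenge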
* marks the source's active call; other numbers are inactive results; . = not tested or not shown. A selection: hits, their analogues and other compounds. The true share with any hit is near 2.7%.

SMILES	OXTR agonist	OX1R antag-1	OXTR potentiator	OX1R antag-2	V1aR counter	CHO parental Ca
CCOC(=O)c1ccc(N=C2SC(C(=O)NC)CC(=O)N2Cc2ccc(F)cc2)cc1 (stereo unspecified)	0.0	14.9	0.1	-4.1	0.6	-1.4
Oc1c(I)cc(Cl)c2cccnc12	-0.8	61.4*	-6.1	48.8*	-0.4	41.2*
COCCS(=O)(=O)N(Cc1ccccc1)[C@H](C(=O)OC)C(C)C	.	8.8	.	-20.0	.	-6.6
OCCNc1ncnc2c1c(-c1ccccc1)c(-c1ccccc1)n2Cc1ccco1	3.9	29.2	-7.3	-22.0	7.9	-18.7
O=C(c1nc2nc(-c3ccc(Cl)cc3)cc(C(F)(F)F)n2n1)N1CCOCC1	-2.1	46.2*	4.4	-22.6	-1.4	-17.9
O=[N+]([O-])c1ccc(Oc2ncccn2)cc1	1.0	44.6*	-2.8	-6.2	0.6	-7.7
CC(=O)Nc1ccc(S(=O)(=O)N(Cc2ccccc2)c2ccccn2)cc1	-0.2	11.7	-4.2	-1.8	2.7	-8.3
CCC(C)Sc1ccc([C@@H]2[C@H]3C(=O)N(CC)C(=O)[C@H]3[C@]3(C(=O)OC)CCCCN23)cc1 (stereo partly specified)	1.9	12.2	-5.7	-31.4	1.2	-36.7
Cc1cc(NC(=O)Nc2ccc(Cl)c(Cl)c2)no1	7.8	28.8	-13.9	41.4	7.4	82.5*
CCCC(C(=O)Nc1ccc2c(C)cc(=O)oc2c1)c1ccccc1 (stereo unspecified)	-0.1	23.5	-5.6	0.9	0.7	-8.2
O=C(COC(=O)c1cc(-c2cccs2)nc2ccccc12)NCc1ccco1	-1.0	72.3*	-7.3	16.6	-0.3	-11.6
O=C(NCC1COc2ccccc2O1)c1ccc(Cl)c(S(=O)(=O)N2CCOCC2)c1 (stereo unspecified)	5.9	14.2	-7.3	12.7	7.4	-26.9
CN(C)C=Nc1ccccc1C1C=NNC1=O (stereo unspecified)	0.0	9.3	-5.0	-5.2	0.8	0.0
Cc1cc(C(=O)COc2ccc3ccc(=O)oc3c2)c(C)n1C	0.4	18.9	-8.6	-4.5	-0.1	-9.7
O=[N+]([O-])c1ccc(N/N=C/c2c[nH]c3ccccc23)cc1	25.2*	10.6	-20.6	45.0	23.6*	47.0*
Cc1cc(C)n(Cc2ccc(Cl)nc2)n1	-1.0	21.7	-7.4	5.5	0.0	3.2
O=C(C1CCN(S(=O)(=O)c2cccc3cccnc23)CC1)N1CCn2c1nc1ccccc12	-1.3	12.4	-7.8	-26.8	1.9	-2.0
Cc1ccc(S(=O)(=O)N2CCC(=O)N(CCO)CC2)cc1	0.0	19.7	-0.6	-12.6	-0.3	4.1
CCCOC(=O)c1ccc(Oc2c(-c3ccc(O)cc3O)n[nH]c2C)cc1	1.6	1.5	-4.5	3.7	3.8	50.1*
CSc1nsc(N/N=C/c2ccc3c(c2)OCO3)c1C#N	2.3	41.1*	-4.6	8.2	0.7	12.2
C[C@H](NC(=O)c1ccccc1)C(=O)OCC(=O)Nc1sccc1C(N)=O	4.3	8.2	-5.1	-6.6	3.2	-0.5
O=C(O)c1ccccc1O	0.8	7.2	-5.2	-5.7	0.7	3.9
COc1ccc(NC(C)=O)cc1CNC(=O)COc1ccccc1C(=O)Nc1cccc(C)c1C	-1.6	3.9	-3.5	-44.2	-0.6	-16.1
O=C(COC(=O)c1cc(-c2ccccc2)nc2ccccc12)Nc1ccc2c(c1)OCO2	0.2	13.5	-0.3	-4.4	0.1	-4.7
O=C(NCC1CCCO1)c1ccc2c(c1)C(=O)N(c1cccc([N+](=O)[O-])c1)C2=O (stereo unspecified)	0.8	26.4	-0.7	12.0	0.6	12.9
SMILES	OXTR agonist	OX1R antag-1	OXTR potentiator	OX1R antag-2	V1aR counter	CHO parental Ca
COc1cccc(C(=O)NCC2CCCN2S(=O)(=O)c2cccs2)c1 (stereo unspecified)	-0.4	30.1	-3.1	-11.3	0.2	-9.4
O=C(COC(=O)c1cc[n+]([O-])cc1)Nc1cccc(F)c1	2.0	10.4	-6.6	-6.0	1.6	4.5
O=C(NCc1ccco1)c1cc2cc(Br)ccc2o1	-1.4	6.9	2.2	-11.6	-0.7	-1.3
Cc1ccc(-c2nnn(CC(=O)N(c3ccccc3F)C(C(=O)NC3CCCC3)c3ccco3)n2)o1 (stereo unspecified)	-1.3	45.1*	-4.1	9.6	-0.1	-2.1
Cc1ccc(C2=N/C(=C\c3cccnc3)C(=O)O2)cc1	0.5	0.3	-1.5	-1.2	0.0	6.9
CN(C)S(=O)(=O)c1cccc(NC(=O)c2ccc(COc3ccccc3)cc2)c1	12.7	10.6	-15.1	29.3	14.2	55.9*
O=C(NCCc1ccccc1)C1CCCN(C(=O)Nc2ccc(F)cc2)C1 (stereo unspecified)	0.9	1.9	1.7	-12.1	0.3	-2.0
COc1cccc2c1C(=O)c1c(O)c3c(c(O)c1C2=O)C[C@@](O)(C(=O)CO)C[C@@H]3O[C@H]1C[C@H](N)[C@H](O)[C@H](C)O1	24.6*	44.1*	-9.9	26.6	22.9*	23.9
COc1ccc(C(=O)NC(=S)NNC(=O)c2c(-c3ccccc3)noc2C)cc1OC	20.8*	5.8	-17.2	-23.0	28.6*	-4.9
O=C(O)c1cccc(NC(=S)NC(NC(=O)c2cccc([N+](=O)[O-])c2)C(Cl)(Cl)Cl)c1 (stereo unspecified)	-0.7	19.7	-14.4	-18.8	0.0	-11.0
C#CCOCCOCCOCCNc1nc(N2CCN(C(=O)CCCCCCCCCCNC(=O)[C@H](CCCCN)n3cc(CCO)nn3)CC2)nc(N2CCN(C(=O)CCCCCCCCCCNC(=O)[C@H](CCCCN)n3cc(C[C@@H](C)CC)nn3)CC2)n1	6.1	5.0	-13.5	8.1	24.6*	53.6*
Cc1cccc(CS(=O)(=O)c2ncc(Cl)c(C(=O)Nc3c(C)cccc3C)n2)c1	0.5	88.8*	-10.3	76.9*	1.6	23.5
O=c1oc2ccccc2cc1-c1nc(-c2cccs2)cs1	1.2	50.7*	-7.8	3.4	1.0	-30.4
O=C(CSc1nc2ccccc2c(=O)n1NC(=O)Cc1ccccc1)NCc1ccccc1Cl	-0.3	52.6*	-2.0	9.3	-0.2	-17.0
Cc1cc(OCC(=O)Nc2ccncc2)cc(C)c1Cl	19.0	-2.8	-23.5	52.9*	13.8	43.9*
C=C(C)COc1ccc(-c2[nH]ncc2Oc2ccccc2OCC)c(O)c1	-0.1	25.2	-20.2	5.0	0.1	-8.2
O=C(Nc1cccc(C(F)(F)F)c1)NC1CCN(S(=O)(=O)c2ccc(F)cc2)CC1	2.5	7.0	-11.7	-4.6	5.2	33.6*
O=C(Nc1ccc(S(=O)(=O)N2CCCC2)cc1)c1ccc([N+](=O)[O-])o1	5.6	34.2*	-6.2	-5.8	4.2	-4.2
CSCCC(NS(=O)(=O)c1ccc(Cl)cc1)C(=O)OCC(=O)c1c(C)[nH]c2ccccc12 (stereo unspecified)	3.6	75.8*	-10.9	79.4*	7.2	82.4*
CC(NC(=O)COC(=O)c1cc([N+](=O)[O-])ccc1N1CCOCC1)c1ccc(F)cc1 (stereo unspecified)	-1.5	39.5*	-6.6	-15.4	-0.7	-16.0
